esBAF inh: blocks esBAF chromatin remodeling in mouse ES cells | Bmi1-luciferase knock-in reporter, 24 h; 100% = twice the neutral-well signal | reporter increase, % at 12.5 µM | 350,000 tested, 2% active; in the data active = activation above about 40%; inconclusive = no clear call, values can overlap the other calls;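 also: a rise in the Bmi1 reporter signal indicates esBAF inhibition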
ASAP1 GAP inh: inhibitors of human ASAP1 ArfGAP activity; AID 624377; 360,000 tested, 0.19% active; inhibition, % at 16.5 µM; ASAP1-stimulated ARF1 GTP hydrolysis, GDP FP detection; in the data active = inhibition above about 25%
SMARCA2 activ: activators of SMARCA2 function | AID 652017 | activation, % at 9.1 µM | 370,000 tested, 1% active | MG213 cells, MMTV-luciferase reporter, dexamethasone, overnight; in the data active = activation above about 7.8%
ARFGAP1 inh: rat ARFGAP1 inhibition. Arfgap1-stimulated ARF1 GTP hydrolysis, GDP FP detection. inhibition, % at 16.5 µM. 360,000 tested, 0.26% active;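 active = inhibition above a per-plate limit, mean inhibition of low control wells plus 3 SD, cut at about 25% in these data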
Target sequence (Q62848 1-136 limits assumed): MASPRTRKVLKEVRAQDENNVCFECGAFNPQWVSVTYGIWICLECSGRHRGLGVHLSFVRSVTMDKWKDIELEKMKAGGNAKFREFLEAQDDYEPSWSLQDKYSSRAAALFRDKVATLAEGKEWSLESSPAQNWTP
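Assay system: Rat Arfgap1 GAP domain (His6, aa 1-136), purified enzyme | Buffer or medium: HEPES 25 mM pH 7.5, NaCl 150 mM, MgCl2, DTT | Schedule: GTP hydrolysis reaction 2 h at 25 °C | Signal: FP of antibody-bound GDP Alexa 633 tracer, ex 620/em 688 nm | Measure: Percent inhibition of Arfgap1-stimulated GTP hydrolysis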
A number is an active result; . = inactive; ? = inconclusive; / = not tested or not shown. In the library only some 2.6% were active in any assay of this set; here they are far more common.

SMILES	esBAF inh	ASAP1 GAP inh	SMARCA2 activ	ARFGAP1 inh
CN1CCN(C(=O)C[C@H]2C[C@@H]3c4cc(NC(=O)Nc5ccc(C(F)(F)F)cc5)ccc4O[C@@H]3[C@@H](CO)O2)CC1	.	/	/	/
CSc1ccccc1NC(=O)Nc1ccc(Cl)cc1	49.6	.	.	.
COc1cccc(NC(=O)Cc2ccccc2)c1	64	.	.	.
CC(=O)Nc1ccc2nc(-c3cccs3)[nH]c2c1	.	.	.	.
CCOC(=O)CC(=O)CSc1nc2ccc(C)cc2cc1C#N	.	.	8.8	.
CCC(CC)C(=O)Nc1cccc(C(=O)Nc2ccc3c(c2)OCO3)c1	47	.	.	.
COc1ccc(/C=C/C(=O)Nc2ccccc2C)cc1S(=O)(=O)N1CCOCC1	46.7	.	.	.
COc1ccc(-n2cnc3cc(C(=O)N4CCOCC4)ccc32)cc1	43.5	.	.	.
CC(C)OC(=O)c1cc2ccccc2[nH]1	66	.	.	.
Cc1cc2ncn(C(=O)N3CCCCCC3)c2cc1C	49	.	.	.
C[C@H](CO)N1C[C@H](C)[C@@H](CN(C)C(=O)Nc2ccc3c(c2)OCO3)Oc2ncc(C#CC3(O)CCCC3)cc2C1=O	60	/	/	/
CC(C)C1N=C(c2ccc3c(c2)OCO3)CC(c2ccccc2O)N1 (stereo not drawn)	47	.	.	.
CO[C@@H]1CN(C)C(=O)c2ccc(NC(=O)c3ccccc3F)cc2OC[C@H](C)N(C(=O)c2ccccc2F)C[C@@H]1C	.	/	/	/
CC(=O)c1cccc(NC(=O)c2cc3ccccn3n2)c1	54	.	.	.
CCCN1[C@H](C(=O)OC)[C@@H](CO)[C@@H]2Cn3c(ccc(-c4ccccc4)c3=O)[C@@H]21	.	/	/	/
O=C(C[C@H]1C=C[C@H](NS(=O)(=O)c2cccc(F)c2)[C@@H](CO)O1)N1CCCCC1	.	/	/	/
CCCc1cc(C(=O)Nc2cccc(C(C)=O)c2)no1	51	.	7.9	.
C[C@H](CO)N1C[C@H](C)[C@@H](CN(C)C(=O)NC2CCCCC2)OCCCC[C@H](C)Oc2ccc(NS(C)(=O)=O)cc2C1=O	.	/	/	/
CCc1ccc(C(=O)CCC2CCCCC2=O)cc1 (stereo not drawn)	.	/	/	/
Oc1ccc(-c2cccc(-c3ccc(O)cc3)n2)cc1	48	.	.	.
O=C(c1cc(-c2ccc(Br)cc2)on1)N1CCOCC1	.	.	.	.
CN(CCC#N)C(=O)c1cc2c(s1)-c1ccccc1SC2	53.3	.	.	.
O=C(NC1CCCC1)c1cc2c(ccc3ccccc32)o1	/	.	.	.
CCOC(=O)c1ccc(NC(=S)N(CCCN2CCN(C)CC2)Cc2cccs2)cc1	.	.	.	.
COc1ccc(NC(=O)Nc2ccc3c(c2)C(=O)N([C@H](C)CO)C[C@@H](C)[C@H](CN(C)C)OCCCC[C@@H](C)O3)cc1	.	/	/	/
SMILES	esBAF inh	ASAP1 GAP inh	SMARCA2 activ	ARFGAP1 inh
Cc1ccc(NC(=O)CCC(=O)NNC(=O)COc2ccc([N+](=O)[O-])cc2)cc1C	/	.	.	.
COc1ccc(/C=C/C(=O)c2ccc(O)cc2)cc1	.	.	.	.
C[C@H](CO)N1C[C@H](C)[C@@H](CN(C)C(=O)Nc2ccc3c(c2)OCO3)OCCCC[C@H](C)Oc2ccc(NC(=O)c3ccncc3)cc2C1=O	54	/	/	/
C[C@H](CO)N1C[C@H](C)[C@@H](CN(C)S(=O)(=O)c2ccc(Cl)cc2)Oc2ccc(NC(=O)Nc3ccc4c(c3)OCO4)cc2CC1=O	.	/	/	/
COc1ccc(/C=C/C(=O)c2ccccc2O)cc1	87	/	/	/
Oc1ccc(-c2nnc(SCc3ccccc3)o2)cc1	49.3	.	.	.
Cc1nnc(NC(=O)c2ccc3ccccc3n2)s1	42.5	.	.	.
COCC#Cc1cnc2c(c1)C(=O)N([C@H](C)CO)C[C@H](C)[C@H](CN(C)C(=O)Cc1ccncc1)O2	.	/	/	/
CN(C)CCCNC(=O)C[C@H]1CC[C@@H]2[C@@H](COc3ccc(NS(C)(=O)=O)cc3C(=O)N2C)O1	.	/	/	/
COCC#Cc1cnc2c(c1)C(=O)N([C@H](C)CO)C[C@@H](C)[C@H](CN(C)S(=O)(=O)c1cn(C)cn1)O2	.	/	/	/
CCOC(=O)c1oc2cccc(O)c2c1C	48	.	.	.
Cc1noc(C)c1NC(=O)Nc1ccc2c(c1)C(=O)N([C@@H](C)CO)C[C@@H](C)[C@@H](CN(C)S(=O)(=O)c1cn(C)cn1)O2	.	/	/	/
COCC(=O)Nc1ccc2c(c1)[C@H]1C[C@H](CC(=O)N3CCN(C)CC3)O[C@@H](CO)[C@H]1O2	.	/	/	/
CC(=O)N(C)C[C@H]1Oc2ncc(/C=C/c3ccccc3)cc2C(=O)N([C@@H](C)CO)C[C@H]1C	.	/	/	/
CCSc1nnc2c(n1)OC(C)(C)Nc1ccccc1-2	48.3	.	.	.
O=C(C[C@@H]1C[C@H]2c3cc(NC(=O)Cc4ccncc4)ccc3O[C@H]2[C@H](CO)O1)NCCN1CCCCC1	.	/	/	/

Screening data (PubChem)
